Assay results gathered from unrelated publications.

The Cmax of `C=CC(=O)N1CC2CC(n3nc(-c4ccc(C(=O)Nc5ccccn5)cc4)c4c(N)ncnc43)CC2C1` (centres unmarked) is reported as 61.8 ng/mL (SCID mouse; plasma; oral; 1 mg/kg).
The Vd/F of `COc1ccc([C@@H]2CN(C(=O)[C@@H](O)CO)C[C@@]2(C)[C@@H](C)O)cc1OC1CN(c2ccc(C)cn2)C1` is reported as 55.7 L (human; plasma; oral; 1.5 mg; single dose, healthy volunteers).
`CO[C@H]1CC[C@H](N2C(=O)CNc3ncc(-c4ccc(C(C)(C)O)nc4)nc32)CC1` has a Vd/F of 195 L (human; plasma; oral; 30 mg; patients).
`CC(C)(C)c1ccc(O)c(CN(Cc2cc(C(C)(C)C)ccc2O)C2CCC(NC(N)=O)CC2)c1` (centres unmarked) gave a Cmax of 1070 ng/g (male C57BL/6 mouse; brain; intraperitoneal; 10 mg/kg; single dose).
For `Cc1cc(Nc2cc(N3CCN(C)CC3)nc(/C=C/c3ccccc3)n2)n[nH]1`, the Vd/F was 2340 L (human; plasma; oral; 350 mg/m²; patients).
The Vd/F of `CC(C)(Sc1ccncc1-c1ccc(C#N)c2ccccc12)C(=O)O` is reported as 328 L (male human; plasma; oral; 20 mg; single dose, fasted, healthy volunteers).
The Vd/F of `COc1cc(C(=O)NC2CCN(C)CC2)c(F)cc1Nc1ncc(C(F)(F)F)c(Oc2cccc3c2C(=O)N(C)C3)n1` is reported as 520 L (human; plasma; oral; 25 mg; multiple doses, once daily, patients).
For `CCNCCCNC/C=C\CNCCCNCC`, the Vd was 1.55 L/kg (human; plasma; intravenous; 150 mg; patients, infusion).
